Test results taken from ChEMBL document CHEMBL3608246, “Novel benzidine and diaminofluorene prolinamide derivatives as potent hepatitis C virus NS5A inhibitors” (Eur J Med Chem, 2015).
Active and inactive are the calls of the source. The calls are words filed in the database; no cut-off is given here.

Key:
[1] = Cytotoxicity against human Huh7.5.1 cells; assay type: cell-based, Huh-7
[2] = Cytotoxicity against mouse NIH/3T3 cells by WST dye based CCK8 assay; assay type: cell-based; settings: NIH3T3
How it was run: (§1)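 CCK-8 survival assay: WST-8 tetrazolium reduced by cellular dehydrogenases to orange formazan, giving living-cell count; compounds tested up to 100 µM maximum.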

Hepatitis C virus [3] = assay: Antiviral activity against HCV genotype 2a JFH5a infected in human Huh7.5.1 cells transfected with JFH5a-Rluc-ad34 assessed as reduction in virus proliferation by luciferase reporter gene assay; assay type: functional, cell-based, Hepacivirus hominis, Huh-7; settings: Hepatitis C virus, genotype 2a JFH5a, Huh-7
L929 = assay: Cytotoxicity against mouse L929 cells by WST dye based CCK8 assay; assay type: cell-based; how it was run: as §1
Cytochrome P450 3A4 = Cytochrome P450 3A4 (Homo sapiens, UniProt P08684); assay: Inhibition of human CYP3A4 by luminometry; assay type: ADME
Cytochrome P450 3A4, sequence (P08684 whole entry): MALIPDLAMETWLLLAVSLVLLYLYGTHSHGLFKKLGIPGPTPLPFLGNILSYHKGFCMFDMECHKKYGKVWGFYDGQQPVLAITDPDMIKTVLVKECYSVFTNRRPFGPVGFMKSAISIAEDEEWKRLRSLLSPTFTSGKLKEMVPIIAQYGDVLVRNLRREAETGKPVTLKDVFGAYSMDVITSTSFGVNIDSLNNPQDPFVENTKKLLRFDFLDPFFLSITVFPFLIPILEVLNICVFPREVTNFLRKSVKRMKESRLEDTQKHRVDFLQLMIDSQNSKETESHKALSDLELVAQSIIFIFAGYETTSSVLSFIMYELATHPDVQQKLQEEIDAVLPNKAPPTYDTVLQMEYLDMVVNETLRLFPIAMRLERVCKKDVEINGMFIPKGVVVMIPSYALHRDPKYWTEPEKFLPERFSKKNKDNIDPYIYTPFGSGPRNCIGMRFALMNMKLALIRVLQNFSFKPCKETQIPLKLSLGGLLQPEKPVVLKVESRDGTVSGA
How it was run: (§2)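 Human CYP1A2, 2C9, 2C19, 2D6 and 3A4 inhibition by P450-Glo luminescent assay per kit protocol; compounds at 100, 50, 10, 5, 1, 0.1 and 0.01 µM; luminometer read-out.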

[4] = Cytotoxicity against CHOK1 cells by WST dye based CCK8 assay; assay type: cell-based; settings: Cricetulus griseus, CHO-K1; how it was run: as §1
Salmonella typhimurium [5] = assay: Genotoxicity in Salmonella typhimurium TA100 assessed as induction of revertant colonies at 200 ug/plate in absence of S9 mix by Ames test relative untreated control; assay type: toxicity, organism-based; settings: salmonella enterica subsp. enterica serovar typhimurium
How it was run: (§3)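 Ames test, Maron's method, histidine-requiring S. typhimurium TA98 and TA100, with and without S-9 mix; 200 µg/plate, vehicle and positive controls. Revertant colonies counted in triplicate (mean ± SD, n = 3); factor = treated/vehicle-control colonies; positive if ≥2-fold over vehicle.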

Salmonella typhimurium [6] = assay: Genotoxicity in Salmonella typhimurium TA98 assessed as induction of revertant colonies at 200 ug/plate in absence of S9 mix by Ames test relative untreated control; assay type: toxicity, organism-based; settings: salmonella enterica subsp. enterica serovar typhimurium; how it was run: as §3
Cytochrome P450 1A2 = target: T1, Cytochrome P450 1A2 (Homo sapiens, UniProt P05177); assay: Inhibition of human CYP1A2 by luminometry; assay type: ADME; how it was run: as §2
T1 sequence (P05177 whole entry): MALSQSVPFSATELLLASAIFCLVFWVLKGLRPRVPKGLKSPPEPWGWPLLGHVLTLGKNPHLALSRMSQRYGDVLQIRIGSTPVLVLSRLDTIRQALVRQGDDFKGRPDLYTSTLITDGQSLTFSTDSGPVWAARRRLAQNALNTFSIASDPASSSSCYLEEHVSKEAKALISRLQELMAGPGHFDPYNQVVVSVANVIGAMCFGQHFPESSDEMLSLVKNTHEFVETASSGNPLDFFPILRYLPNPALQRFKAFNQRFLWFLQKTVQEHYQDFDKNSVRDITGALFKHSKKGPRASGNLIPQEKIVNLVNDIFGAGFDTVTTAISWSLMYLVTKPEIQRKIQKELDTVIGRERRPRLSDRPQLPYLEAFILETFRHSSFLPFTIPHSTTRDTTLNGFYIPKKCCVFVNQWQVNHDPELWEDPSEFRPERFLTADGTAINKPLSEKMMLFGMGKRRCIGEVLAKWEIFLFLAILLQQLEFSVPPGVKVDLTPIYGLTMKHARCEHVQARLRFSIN

[7] = Half life in Sprague-Dawley rat at 5 mg/kg, iv by LC/MS/MS method; assay type: ADME, organism-based; settings: in vivo
How it was run: (§4)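 Sprague-Dawley rats, 2 male and 1 female per compound per route, parallel design. Vehicle 5% DMSO, 10% solutol, 85% HPBCD; IV 5 mg/kg bolus via tail vein, oral 10 mg/kg. Blood into K2-EDTA tubes at several time points, centrifuged, plasma analysed by LC/MS/MS; non-compartmental analysis.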

[8] = Stability in human liver microsomes assessed as compound remaining at 1 uM after 0.5 hrs by LC-MS/MS method; assay type: ADME; settings: read-out: Stability
How it was run: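 Pooled human liver microsomal fraction with β-NADPH, compound at 1 µM, incubated over 30 min; remaining compound in supernatant quantified by LC-MS/MS.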

Cytochrome P450 2C9 = Cytochrome P450 2C9 (Homo sapiens, UniProt P11712); assay: Inhibition of human CYP2C9 by luminometry; assay type: ADME; how it was run: as §2
Cytochrome P450 2C9, sequence (P11712 whole entry): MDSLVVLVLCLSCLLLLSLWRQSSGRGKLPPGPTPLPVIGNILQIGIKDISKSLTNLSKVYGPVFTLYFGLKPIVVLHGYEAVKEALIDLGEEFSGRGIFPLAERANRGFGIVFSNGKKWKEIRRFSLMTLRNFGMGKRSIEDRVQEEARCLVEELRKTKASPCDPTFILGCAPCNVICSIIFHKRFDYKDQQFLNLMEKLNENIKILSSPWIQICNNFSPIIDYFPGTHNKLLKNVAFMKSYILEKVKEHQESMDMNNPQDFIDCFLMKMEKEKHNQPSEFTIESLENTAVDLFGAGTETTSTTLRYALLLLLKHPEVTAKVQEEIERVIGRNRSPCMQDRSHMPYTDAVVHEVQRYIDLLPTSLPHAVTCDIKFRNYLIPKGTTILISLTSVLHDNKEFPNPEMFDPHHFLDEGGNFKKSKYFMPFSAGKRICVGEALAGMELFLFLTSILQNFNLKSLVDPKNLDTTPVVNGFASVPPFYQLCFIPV

Vero = assay: Cytotoxicity against African green monkey Vero cells by WST dye based CCK8 assay; assay type: cell-based; settings: Chlorocebus sabaeus; how it was run: as §1
Hepatitis C virus [9] = assay: Antiviral activity against HCV genotype 1b NK/R2AN infected in human Huh7.5.1 cells assessed as reduction in virus replication by luciferase reporter gene assay; assay type: functional, organism-based, Hepacivirus hominis, subtype 1b NK/R2AN, Huh-7; settings: Hepatitis C virus, subtype 1b NK/R2AN, Huh-7
hERG (KCNH2) = hERG (KCNH2) (Homo sapiens, UniProt Q12809); assay: Inhibition of human ERG at 10 uM by fluorescence polarization assay based ligand binding assay
hERG (KCNH2), sequence (Q12809 whole entry): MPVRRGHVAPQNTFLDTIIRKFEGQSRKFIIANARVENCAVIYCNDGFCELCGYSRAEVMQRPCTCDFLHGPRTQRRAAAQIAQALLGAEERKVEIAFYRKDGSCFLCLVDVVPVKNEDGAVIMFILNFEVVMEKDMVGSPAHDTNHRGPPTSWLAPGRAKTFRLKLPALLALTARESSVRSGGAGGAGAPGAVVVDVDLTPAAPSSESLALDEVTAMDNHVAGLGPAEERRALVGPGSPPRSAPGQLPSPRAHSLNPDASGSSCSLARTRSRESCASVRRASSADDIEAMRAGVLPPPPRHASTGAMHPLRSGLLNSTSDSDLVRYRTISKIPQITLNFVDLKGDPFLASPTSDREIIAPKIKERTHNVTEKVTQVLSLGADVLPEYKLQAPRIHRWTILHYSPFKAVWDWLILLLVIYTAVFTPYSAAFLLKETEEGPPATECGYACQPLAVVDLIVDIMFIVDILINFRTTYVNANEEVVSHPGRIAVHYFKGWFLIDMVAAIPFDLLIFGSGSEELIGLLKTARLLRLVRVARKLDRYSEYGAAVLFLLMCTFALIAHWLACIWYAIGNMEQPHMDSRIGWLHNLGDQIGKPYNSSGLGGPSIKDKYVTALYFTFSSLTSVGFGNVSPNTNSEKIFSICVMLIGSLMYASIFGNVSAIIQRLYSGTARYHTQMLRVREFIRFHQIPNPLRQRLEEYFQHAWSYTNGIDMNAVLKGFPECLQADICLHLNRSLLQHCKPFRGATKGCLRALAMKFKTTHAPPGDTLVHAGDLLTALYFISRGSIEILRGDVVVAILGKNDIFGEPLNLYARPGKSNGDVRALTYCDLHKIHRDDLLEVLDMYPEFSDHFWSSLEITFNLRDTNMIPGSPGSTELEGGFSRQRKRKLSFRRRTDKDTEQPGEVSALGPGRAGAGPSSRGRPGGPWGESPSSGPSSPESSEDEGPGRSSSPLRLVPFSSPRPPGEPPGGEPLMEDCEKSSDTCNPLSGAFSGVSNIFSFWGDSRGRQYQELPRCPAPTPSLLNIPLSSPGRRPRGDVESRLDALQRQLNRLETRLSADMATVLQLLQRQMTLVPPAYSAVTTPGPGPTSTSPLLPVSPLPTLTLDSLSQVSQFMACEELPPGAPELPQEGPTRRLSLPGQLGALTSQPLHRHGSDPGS

Hepatitis C virus [10] = assay: Antiviral activity against HCV genotype 1b NK/R2AN infected in human Huh7.5.1 cells expressing NS5A Y93H mutant assessed as reduction in virus replication at 100 pM to 1 uM by luciferase reporter gene assay; assay type: functional, organism-based; settings: Hepacivirus hominis, subtype 1b NK/R2AN, Huh-7
How it was run: (§5)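 Daclatasvir-resistant NS5A mutant RNAs were transcribed in vitro and electroporated into Huh7.5.1 cells grown in 12-well plates. At 4 h post-transfection, medium was replaced with DMEM containing serially diluted compounds. Cells were harvested 3 days later and Renilla luciferase activity was measured and normalized to mock-treated cells.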

[11] = Half life in Sprague-Dawley rat at 10 mg/kg, po by LC/MS/MS method; assay type: ADME, organism-based; settings: in vivo; how it was run: as §4
[12] = Oral bioavailability in Sprague-Dawley rat at 10 mg/kg by LC/MS/MS method; assay type: ADME, organism-based; settings: in vivo; how it was run: as §4
HFL1 = assay: Cytotoxicity against human HFL1 cells by WST dye based CCK8 assay; assay type: cell-based; how it was run: as §1
Cytochrome P450 2D6 = Cytochrome P450 2D6 (Homo sapiens, UniProt P10635); assay: Inhibition of human CYP2D6 by luminometry; assay type: ADME; how it was run: as §2
Cytochrome P450 2D6, sequence (P10635 whole entry): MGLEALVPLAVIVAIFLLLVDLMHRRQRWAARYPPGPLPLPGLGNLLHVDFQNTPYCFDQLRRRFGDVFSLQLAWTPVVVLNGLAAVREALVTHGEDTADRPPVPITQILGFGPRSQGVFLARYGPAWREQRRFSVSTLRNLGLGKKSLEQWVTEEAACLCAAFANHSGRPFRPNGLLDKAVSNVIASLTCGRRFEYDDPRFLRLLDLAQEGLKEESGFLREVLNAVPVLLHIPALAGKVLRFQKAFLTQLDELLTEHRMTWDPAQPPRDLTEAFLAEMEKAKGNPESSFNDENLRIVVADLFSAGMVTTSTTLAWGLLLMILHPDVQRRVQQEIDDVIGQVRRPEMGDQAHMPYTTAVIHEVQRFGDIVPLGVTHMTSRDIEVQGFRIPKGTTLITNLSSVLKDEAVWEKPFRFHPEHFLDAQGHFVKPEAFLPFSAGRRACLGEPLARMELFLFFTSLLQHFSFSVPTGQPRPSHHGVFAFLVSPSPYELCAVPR

Salmonella typhimurium [13] = assay: Genotoxicity in Salmonella typhimurium TA98 assessed as induction of revertant colonies at 200 ug/plate in presence of S9 mix by Ames test relative untreated control; assay type: toxicity, organism-based; settings: salmonella enterica subsp. enterica serovar typhimurium; how it was run: as §3
Salmonella typhimurium [14] = assay: Genotoxicity in Salmonella typhimurium TA100 assessed as induction of revertant colonies at 200 ug/plate in presence of S9 mix by Ames test relative untreated control; assay type: toxicity, organism-based; settings: salmonella enterica subsp. enterica serovar typhimurium; how it was run: as §3
Hepatitis C virus [15] = assay: Antiviral activity against HCV genotype 1b NK/R2AN infected in human Huh7.5.1 cells expressing NS5A L31V mutant assessed as reduction in virus replication at 100 pM to 1 uM by luciferase reporter gene assay; assay type: functional, organism-based; settings: Hepacivirus hominis, subtype 1b NK/R2AN, Huh-7; how it was run: as §5
Cytochrome P450 2C19 = Cytochrome P450 2C19 (Homo sapiens, UniProt P33261); assay: Inhibition of human CYP2C19 by luminometry; assay type: ADME; how it was run: as §2
Cytochrome P450 2C19, sequence (P33261 whole entry): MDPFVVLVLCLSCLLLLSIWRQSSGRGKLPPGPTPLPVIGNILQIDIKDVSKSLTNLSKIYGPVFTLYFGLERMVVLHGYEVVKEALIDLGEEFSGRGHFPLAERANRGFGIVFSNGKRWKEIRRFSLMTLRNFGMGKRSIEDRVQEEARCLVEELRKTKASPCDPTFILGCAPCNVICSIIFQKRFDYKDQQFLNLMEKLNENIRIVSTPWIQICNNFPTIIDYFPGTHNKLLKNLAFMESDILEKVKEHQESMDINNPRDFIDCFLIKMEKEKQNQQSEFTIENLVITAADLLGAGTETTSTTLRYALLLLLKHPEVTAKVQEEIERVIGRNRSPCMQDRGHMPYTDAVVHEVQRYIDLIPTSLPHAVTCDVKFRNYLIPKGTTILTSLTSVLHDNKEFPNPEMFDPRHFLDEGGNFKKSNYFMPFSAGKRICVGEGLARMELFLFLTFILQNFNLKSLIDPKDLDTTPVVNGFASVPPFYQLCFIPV

## COC(=O)N[C@@H](C(=O)N1CCC[C@H]1C(=O)Nc1ccc2c(c1)C(F)(F)c1cc(NC(=O)[C@@H]3CCCN3C(=O)[C@H](NC(=O)OC)c3ccccc3)ccc1-2)c1ccccc1
[1]
  CC50: > 25 µM
[2]
  IC50: > 100 µM
Hepatitis C virus [3]
  EC50: 0.059 nM
L929
  IC50: > 100 µM
Cytochrome P450 3A4
  EC50: 0.976 µM
[4]
  IC50: > 100 µM
Salmonella typhimurium [5]
  fold change (FC): 0.9
Salmonella typhimurium [6]
  fold change (FC): 1.3
Cytochrome P450 1A2
  EC50: > 100 µM
[7]
  half-life: 0.9 h
[8]
  remaining at 0.5 h, 1 µM: 92%
Cytochrome P450 2C9
  EC50: 0.277 µM
Vero
  IC50: > 100 µM
Hepatitis C virus [9]
  EC50: 3 pM
hERG (KCNH2)
  inhibition at 10 µM: 39.1%
Hepatitis C virus [10]
  inhibition: Active
[11]
  half-life: 1.68 h
[12]
  bioavailability: 7.6%
HFL1
  IC50: > 100 µM
Cytochrome P450 2D6
  EC50: > 100 µM
Salmonella typhimurium [13]
  fold change (FC): 1.1
Salmonella typhimurium [14]
  fold change (FC): 0.9
Hepatitis C virus [15]
  inhibition: Active
Cytochrome P450 2C19
  EC50: 13.9 µM
